{"source": "ChEMBL document CHEMBL3352791", "about": "“Thioaryl naphthylmethanone oxime ether analogs as novel anticancer agents” (J Med Chem, 2014)", "key": {"[1]": {"molecular_target": "T1, Signal transducer and activator of transcription 1-alpha/beta (Homo sapiens) (UniProt P42224)", "T1 sequence (whole entry)": "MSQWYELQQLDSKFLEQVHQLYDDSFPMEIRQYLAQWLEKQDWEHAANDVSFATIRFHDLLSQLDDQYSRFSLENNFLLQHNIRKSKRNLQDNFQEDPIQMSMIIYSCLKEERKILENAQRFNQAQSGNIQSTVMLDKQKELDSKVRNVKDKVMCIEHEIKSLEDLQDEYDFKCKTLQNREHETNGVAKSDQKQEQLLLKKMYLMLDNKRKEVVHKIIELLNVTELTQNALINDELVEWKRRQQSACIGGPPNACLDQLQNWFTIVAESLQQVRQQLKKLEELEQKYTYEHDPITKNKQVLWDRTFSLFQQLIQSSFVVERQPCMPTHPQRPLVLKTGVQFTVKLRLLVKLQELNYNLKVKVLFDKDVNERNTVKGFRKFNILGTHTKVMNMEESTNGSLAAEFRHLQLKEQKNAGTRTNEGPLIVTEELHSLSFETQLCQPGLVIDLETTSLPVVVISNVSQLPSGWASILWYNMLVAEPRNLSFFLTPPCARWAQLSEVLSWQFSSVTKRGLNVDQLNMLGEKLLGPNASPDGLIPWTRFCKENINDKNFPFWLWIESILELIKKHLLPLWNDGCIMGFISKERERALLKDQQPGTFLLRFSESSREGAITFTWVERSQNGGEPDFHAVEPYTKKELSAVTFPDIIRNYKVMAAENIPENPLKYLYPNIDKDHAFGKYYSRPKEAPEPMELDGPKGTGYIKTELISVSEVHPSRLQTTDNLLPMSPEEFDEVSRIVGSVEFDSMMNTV", "experiment": "Inhibition of basal level STAT1 phosphorylation in human MDA-MB-231 cells at 1 uM by ELISA", "type": "cell-based"}, "[2]": {"system": "Mast/stem cell growth factor receptor Kit (Homo sapiens), P10721 [D816A]", "sequence (P10721 whole entry D816A)": "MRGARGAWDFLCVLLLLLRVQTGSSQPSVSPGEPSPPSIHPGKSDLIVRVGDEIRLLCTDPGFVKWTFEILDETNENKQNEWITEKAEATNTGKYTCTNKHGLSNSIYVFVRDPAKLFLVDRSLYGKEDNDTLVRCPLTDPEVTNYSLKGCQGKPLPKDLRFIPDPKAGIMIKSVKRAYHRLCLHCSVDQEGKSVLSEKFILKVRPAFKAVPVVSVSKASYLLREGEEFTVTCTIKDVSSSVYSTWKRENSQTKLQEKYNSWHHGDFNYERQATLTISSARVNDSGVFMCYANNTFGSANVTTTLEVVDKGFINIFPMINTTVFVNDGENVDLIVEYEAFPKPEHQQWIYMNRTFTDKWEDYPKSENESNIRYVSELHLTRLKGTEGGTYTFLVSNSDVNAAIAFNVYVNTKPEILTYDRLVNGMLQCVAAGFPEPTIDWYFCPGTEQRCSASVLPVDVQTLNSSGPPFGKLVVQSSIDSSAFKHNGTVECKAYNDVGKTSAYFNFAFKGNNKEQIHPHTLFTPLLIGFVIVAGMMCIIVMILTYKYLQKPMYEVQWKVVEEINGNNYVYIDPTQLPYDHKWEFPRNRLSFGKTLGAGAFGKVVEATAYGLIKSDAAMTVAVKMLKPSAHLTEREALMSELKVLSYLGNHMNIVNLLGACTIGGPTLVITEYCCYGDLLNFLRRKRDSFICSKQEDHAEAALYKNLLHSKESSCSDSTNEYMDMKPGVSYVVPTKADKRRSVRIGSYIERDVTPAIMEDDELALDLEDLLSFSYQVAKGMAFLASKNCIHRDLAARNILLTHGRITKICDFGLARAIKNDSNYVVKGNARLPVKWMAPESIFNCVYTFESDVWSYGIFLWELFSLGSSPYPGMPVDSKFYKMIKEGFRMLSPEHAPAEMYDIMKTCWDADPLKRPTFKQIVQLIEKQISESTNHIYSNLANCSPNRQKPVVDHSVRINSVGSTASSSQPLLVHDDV", "experiment": "Inhibition of cKit D816A mutant (unknown origin) at 10 uM", "how_it_was_run": "(§1)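 Cell-free kinase profiling was run as a standard 33P-ATP-based in vitro kinase assay.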"}, "MDA-MB-231 [3]": {"system": "MDA-MB-231", "experiment": "Inhibition of CDC42 protein expression in human MDA-MB-231 cells at 1 uM after 24 hrs by ELISA", "type": "functional, cell-based", "how_it_was_run": "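MDA-MB-231 cells treated at 1µM for 24 h. CDC42 protein measured with a G-LISA ELISA kit.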"}, "MDA-MB-231 [4]": {"system": "MDA-MB-231", "experiment": "Induction of PTEN expression in human MDA-MB-231 cells at 1 uM after 24 hrs by qPCR analysis", "type": "functional, cell-based", "how_it_was_run": "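qPCR on MDA-MB-231 cells treated with 1µM compound; GAPDH as internal control.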"}, "[5]": {"system": "Mast/stem cell growth factor receptor Kit (Homo sapiens), P10721 [D816G]", "sequence (P10721 whole entry D816G)": "as the sequence (P10721 whole entry D816A) above, with A816G counted along it", "experiment": "Inhibition of cKit D816G mutant (unknown origin) at 10 uM", "how_it_was_run": "as §1"}, "[6]": {"molecular_target": "RAC-alpha serine/threonine-protein kinase (Homo sapiens) (UniProt P31749)", "sequence (P31749 whole entry)": "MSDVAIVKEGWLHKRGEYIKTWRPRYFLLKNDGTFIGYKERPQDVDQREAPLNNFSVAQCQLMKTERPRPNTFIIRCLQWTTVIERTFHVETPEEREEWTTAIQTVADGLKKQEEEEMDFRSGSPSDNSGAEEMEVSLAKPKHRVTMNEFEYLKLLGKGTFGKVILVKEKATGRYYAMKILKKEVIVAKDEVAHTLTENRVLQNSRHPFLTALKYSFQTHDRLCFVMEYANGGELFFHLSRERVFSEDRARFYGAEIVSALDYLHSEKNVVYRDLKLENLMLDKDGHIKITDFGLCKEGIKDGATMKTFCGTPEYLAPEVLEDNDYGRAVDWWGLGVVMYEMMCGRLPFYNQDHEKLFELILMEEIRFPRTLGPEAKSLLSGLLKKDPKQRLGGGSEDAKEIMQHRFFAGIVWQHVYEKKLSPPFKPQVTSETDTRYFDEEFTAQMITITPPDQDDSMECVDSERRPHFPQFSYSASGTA", "experiment": "Inhibition of EGF-induced AKT phosphorylation in human MCF7 cells at 1 uM by ELISA", "type": "cell-based"}, "[7]": {"molecular_target": "Mitogen-activated protein kinase; ERK1/ERK2 (Homo sapiens) (UniProt P27361+P28482)", "sequence (P27361 whole entry, looked up)": "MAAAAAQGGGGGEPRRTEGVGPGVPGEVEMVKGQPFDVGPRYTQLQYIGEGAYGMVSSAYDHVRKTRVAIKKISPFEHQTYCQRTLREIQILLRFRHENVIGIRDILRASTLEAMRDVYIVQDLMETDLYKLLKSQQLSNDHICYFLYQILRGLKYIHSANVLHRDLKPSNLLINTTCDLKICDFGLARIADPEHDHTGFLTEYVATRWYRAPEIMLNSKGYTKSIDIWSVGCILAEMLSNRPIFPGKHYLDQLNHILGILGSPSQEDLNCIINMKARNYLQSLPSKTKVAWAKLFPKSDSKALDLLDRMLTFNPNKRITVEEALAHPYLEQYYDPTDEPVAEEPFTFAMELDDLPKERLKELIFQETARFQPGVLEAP", "sequence (P28482 whole entry, looked up)": "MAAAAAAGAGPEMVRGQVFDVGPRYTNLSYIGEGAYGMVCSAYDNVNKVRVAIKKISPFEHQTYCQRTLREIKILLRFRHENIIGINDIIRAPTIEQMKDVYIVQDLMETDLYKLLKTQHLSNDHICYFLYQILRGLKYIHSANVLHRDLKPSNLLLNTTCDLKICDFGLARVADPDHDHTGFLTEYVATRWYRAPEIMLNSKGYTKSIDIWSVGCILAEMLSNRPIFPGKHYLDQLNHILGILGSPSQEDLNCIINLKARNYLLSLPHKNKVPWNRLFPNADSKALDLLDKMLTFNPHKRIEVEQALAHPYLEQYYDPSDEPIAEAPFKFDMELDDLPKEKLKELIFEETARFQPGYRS", "experiment": "Inhibition of EGF-induced ERK1/2 phosphorylation in human MCF7 cells at 1 uM by ELISA", "type": "cell-based"}, "MCF7 [8]": {"system": "MCF7", "experiment": "Induction of apoptosis in human […] cells assessed as increase in Bax to Bcl2 ratio at 5 uM after 24 hrs by immunoblotting analysis", "type": "functional, cell-based", "how_it_was_run": "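Immunoblot of Bax and Bcl-2 in cell lysates, loading normalized to actin; mean ± SEM, three independent experiments.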"}, "MDA-MB-231 [9]": {"system": "MDA-MB-231", "experiment": "Cytotoxicity against human MDA-MB-231 cells assessed as cell viability at 5 uM by MTT assay in presence of 100 ng/ml cholera toxin for 16 hrs", "type": "functional, cell-based"}, "[10]": {"molecular_target": "RAC-alpha serine/threonine-protein kinase (Homo sapiens) (UniProt P31749)", "experiment": "Inhibition of basal level AKT phosphorylation in human MCF7 cells at 1 uM by ELISA", "type": "cell-based"}, "[11]": {"molecular_target": "Dual 3',5'-cyclic-AMP and -GMP phosphodiesterase 11A (Homo sapiens) (UniProt Q9HCR9)", "sequence (Q9HCR9 whole entry, looked up, canonical isoform)": "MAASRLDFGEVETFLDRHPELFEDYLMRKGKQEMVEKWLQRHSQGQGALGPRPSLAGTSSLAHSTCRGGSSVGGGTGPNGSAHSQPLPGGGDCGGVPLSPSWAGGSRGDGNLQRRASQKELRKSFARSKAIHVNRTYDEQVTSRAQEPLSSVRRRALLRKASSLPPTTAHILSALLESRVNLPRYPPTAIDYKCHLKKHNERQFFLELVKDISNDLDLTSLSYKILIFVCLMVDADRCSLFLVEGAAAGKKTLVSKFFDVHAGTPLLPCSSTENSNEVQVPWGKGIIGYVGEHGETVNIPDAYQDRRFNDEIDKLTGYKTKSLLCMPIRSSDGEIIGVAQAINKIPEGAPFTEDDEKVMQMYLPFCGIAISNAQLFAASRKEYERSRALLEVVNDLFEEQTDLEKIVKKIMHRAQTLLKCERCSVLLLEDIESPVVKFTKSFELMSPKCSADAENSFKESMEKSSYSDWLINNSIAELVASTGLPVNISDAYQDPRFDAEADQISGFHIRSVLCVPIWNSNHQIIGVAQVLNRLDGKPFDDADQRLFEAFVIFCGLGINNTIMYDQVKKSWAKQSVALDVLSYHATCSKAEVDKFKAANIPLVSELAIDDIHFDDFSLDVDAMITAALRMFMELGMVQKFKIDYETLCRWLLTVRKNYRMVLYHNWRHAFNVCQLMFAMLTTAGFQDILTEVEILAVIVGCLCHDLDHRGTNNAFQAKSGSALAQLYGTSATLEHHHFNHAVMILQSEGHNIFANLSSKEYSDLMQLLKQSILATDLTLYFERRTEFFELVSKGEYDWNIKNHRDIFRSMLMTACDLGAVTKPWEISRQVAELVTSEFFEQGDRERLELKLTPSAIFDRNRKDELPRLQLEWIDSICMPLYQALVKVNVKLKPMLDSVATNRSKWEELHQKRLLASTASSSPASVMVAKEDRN", "experiment": "Inhibition of PDE11A1 (unknown origin) activity at 1 to 10 uM", "how_it_was_run": "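Recombinant PDE isoform activity was read by fluorescence polarization. A binding reagent complexes with the nucleotide monophosphate that the phosphodiesterase generates from cAMP/cGMP, and this raises the polarization of the labelled substrate. Reference standards were PDE1A3 10µM IBMX, PDE2A3 1nM BAY 60-7550, PDE3CAT 1µM cilostazol, PDE4CAT rolipram, PDE5CAT 0.1µM sildenafil, PDE7A […], PDE8A1 10µM BRL-50481, PDE9A1 1µM SB 36216 and PDE11A1 dipyridamole.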"}, "[12]": {"molecular_target": "Platelet-derived growth factor receptor beta (Homo sapiens) (UniProt P09619)", "sequence (P09619 whole entry)": "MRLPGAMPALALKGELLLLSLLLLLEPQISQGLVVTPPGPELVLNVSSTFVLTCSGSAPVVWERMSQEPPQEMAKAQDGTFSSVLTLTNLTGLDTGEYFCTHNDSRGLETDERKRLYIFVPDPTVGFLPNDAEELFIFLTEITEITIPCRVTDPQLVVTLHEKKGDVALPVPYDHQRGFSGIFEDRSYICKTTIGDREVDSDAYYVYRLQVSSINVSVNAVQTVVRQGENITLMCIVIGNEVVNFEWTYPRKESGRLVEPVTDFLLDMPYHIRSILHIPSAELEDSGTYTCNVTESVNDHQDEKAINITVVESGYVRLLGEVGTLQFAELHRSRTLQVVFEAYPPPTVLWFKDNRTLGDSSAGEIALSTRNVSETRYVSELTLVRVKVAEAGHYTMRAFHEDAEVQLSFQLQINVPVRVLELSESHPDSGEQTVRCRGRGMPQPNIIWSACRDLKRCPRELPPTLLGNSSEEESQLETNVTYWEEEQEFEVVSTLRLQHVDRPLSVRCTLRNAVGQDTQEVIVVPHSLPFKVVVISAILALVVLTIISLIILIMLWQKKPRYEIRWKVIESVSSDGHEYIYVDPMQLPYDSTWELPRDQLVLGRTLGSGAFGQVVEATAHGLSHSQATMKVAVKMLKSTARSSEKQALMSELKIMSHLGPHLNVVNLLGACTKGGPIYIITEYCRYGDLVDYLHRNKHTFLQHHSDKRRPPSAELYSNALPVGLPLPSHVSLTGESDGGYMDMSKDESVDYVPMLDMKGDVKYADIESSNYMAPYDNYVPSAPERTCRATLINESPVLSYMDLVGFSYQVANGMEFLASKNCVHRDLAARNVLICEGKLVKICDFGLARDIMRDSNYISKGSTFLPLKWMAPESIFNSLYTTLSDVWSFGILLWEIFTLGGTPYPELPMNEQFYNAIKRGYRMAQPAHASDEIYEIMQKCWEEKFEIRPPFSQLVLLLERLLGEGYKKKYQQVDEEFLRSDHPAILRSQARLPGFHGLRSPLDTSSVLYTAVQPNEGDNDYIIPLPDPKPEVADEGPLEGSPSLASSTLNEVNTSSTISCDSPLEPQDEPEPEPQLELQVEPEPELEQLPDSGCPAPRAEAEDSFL", "experiment": "Inhibition of PDGFRbeta (unknown origin) at 10 uM", "how_it_was_run": "as §1"}, "MCF7 [13]": {"system": "MCF7", "experiment": "Cell cycle arrest in human […] cells assessed as accumulation at G1 phase at 7.5 uM by propidium iodide staining by FACS analysis (reference value: 62.88%)", "type": "functional"}, "in vitro": {"experiment": "in vitro", "conditions": "human, MCF10A cells versus"}, "HEK293": {"system": "HEK293", "experiment": "Antiproliferative activity against HEK293 cells after 24 hrs by MTT assay", "type": "functional, cell-based", "conditions": "Homo sapiens, HEK293, 24 h", "how_it_was_run": "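MTT viability: cells seeded at 1×10^4 per well in DMEM with 10% FBS, left to adhere overnight, then serum-starved 4 h. Compounds were given at a range of doses, with 0.1% DMSO vehicle as control. EC50 was taken from dose-response curves spanning 100nM-50µM. Data are mean ± SEM from at least three independent experiments.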"}, "[14]": {"experiment": "Safety index, ratio of IC50 for human MCF10A cells to EC50 for human SW620 cells", "type": "toxicity, cell-based, SW-620", "conditions": "MCF10A cells versus SW620 cells, read-out: Ratio IC50/EC50", "how_it_was_run": "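Safety index is the IC50 in the normal cells divided by the EC50 in the cancer cells. Both values come from MTT assays: cells in DMEM with 10% FBS, serum-starved 4 h, then exposed to compound across a 100nM-50µM dose range with 0.1% DMSO as vehicle control.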"}, "MCF7 [15]": {"system": "MCF7", "experiment": "Cell cycle arrest in human […] cells assessed as accumulation at G2 phase at 2.5 uM by propidium iodide staining by FACS analysis (reference value: 10.96%)", "type": "functional"}, "MCF7 [16]": {"system": "MCF7", "experiment": "Antitumor activity against human MCF7 cells xenografted in NIH-3 mouse assessed as reduction in tumor volume at 16 mg/kg, po for 25 days relative to control", "type": "functional", "conditions": "MCF7, 600 h"}, "MDA-MB-231 [17]": {"system": "MDA-MB-231", "experiment": "Cell cycle arrest in human […] cells assessed as accumulation at G1 phase at 7.5 uM by propidium iodide staining by FACS analysis (reference value: 63.74%)", "type": "functional"}, "MDA-MB-231 [18]": {"system": "MDA-MB-231", "experiment": "Cell cycle arrest in human […] cells assessed as accumulation at G2 phase at 7.5 uM by propidium iodide staining by FACS analysis (reference value: 22.74%)", "type": "functional"}, "MCF7 [19]": {"system": "MCF7", "experiment": "Cell cycle arrest in human […] cells assessed as accumulation at G2 phase at 5 uM by propidium iodide staining by FACS analysis (reference value: 10.96%)", "type": "functional"}}, "note": "pIC50: −log10 of the molar value. Active and inactive are the calls of the source. The calls are words filed in the database; no cut-off is given here.", "data": [{"smiles": "CCN(CC)CCO/N=C(\\c1ccc(SC)cc1)c1cccc2ccccc12", "values": [{"measurement": "inhibition", "setting": "[1]", "value": "inactive"}, {"measurement": "inhibition", "setting": "[2]", "value": "inactive"}, {"measurement": "inhibition", "setting": "MDA-MB-231 [3]", "value": "Active"}, {"measurement": "Activity", "setting": "MDA-MB-231 [4]", "value": "Active"}, {"measurement": "inhibition", "setting": "[5]", "value": "inactive"}, {"measurement": "inhibition", "setting": "[6]", "value": "Active"}, {"measurement": "inhibition", "setting": "[7]", "value": "Active"}, {"measurement": "Activity", "setting": "MCF7 [8]", "value": "Active"}, {"measurement": "inhibition", "setting": "MDA-MB-231 [9]", "value": "Active"}, {"measurement": "inhibition", "setting": "[10]", "value": "inactive"}, {"measurement": "inhibition", "setting": "[11]", "value": "inactive"}, {"measurement": "inhibition", "setting": "[12]", "value": "inactive"}]}, {"smiles": "CCN(CC)CCO/N=C(\\c1ccc(SC)cc1)c1cccc2ccccc12.O=C(O)C(=O)O", "values": [{"measurement": "Activity", "setting": "MCF7 [13]", "value": 85.99, "unit": "%"}, {"measurement": "selectivity ratio", "setting": "in vitro", "value": 16.6}, {"measurement": "pIC50", "setting": "HEK293", "value": 4.70}, {"measurement": "selectivity ratio", "setting": "[14]", "value": 2.2}, {"measurement": "Activity", "setting": "MCF7 [15]", "value": 12.46, "unit": "%"}, {"measurement": "inhibition in vivo at 16 mg/kg", "setting": "MCF7 [16]", "value": 50, "unit": "%"}, {"measurement": "Activity", "setting": "MDA-MB-231 [17]", "value": 91.17, "unit": "%"}, {"measurement": "Activity", "setting": "MDA-MB-231 [18]", "value": 6.09, "unit": "%"}, {"measurement": "Activity", "setting": "MCF7 [19]", "value": 11.48, "unit": "%"}]}]}
